Six compounds from paper PMC6645225 (ACS Omega, 2018) can be followed below.

Entries after “also recorded” stand apart in the source; their conditions may differ.

In data set [1] the target is T1, CYP1A2 (Homo sapiens, UniProt P05177).
T1 sequence (P05177 1-516): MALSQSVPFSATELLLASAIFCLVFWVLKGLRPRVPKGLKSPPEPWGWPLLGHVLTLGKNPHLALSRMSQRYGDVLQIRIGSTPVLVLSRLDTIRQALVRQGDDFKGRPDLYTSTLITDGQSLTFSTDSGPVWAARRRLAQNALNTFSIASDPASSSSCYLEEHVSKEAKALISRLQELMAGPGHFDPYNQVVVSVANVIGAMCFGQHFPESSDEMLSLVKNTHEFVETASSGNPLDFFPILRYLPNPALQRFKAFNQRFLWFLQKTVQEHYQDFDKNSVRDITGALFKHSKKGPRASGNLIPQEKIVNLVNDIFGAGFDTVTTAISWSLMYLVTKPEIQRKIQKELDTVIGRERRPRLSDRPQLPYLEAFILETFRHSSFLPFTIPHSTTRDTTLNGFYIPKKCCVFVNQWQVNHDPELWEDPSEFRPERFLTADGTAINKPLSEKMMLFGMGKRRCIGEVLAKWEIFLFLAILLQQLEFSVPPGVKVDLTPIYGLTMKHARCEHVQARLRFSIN
As to the kind of experiment: CYP1A2 inhibition in Sacchrosomes. The format is biochemical. In outline: (§1)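 Kinetic microplate assay, 15 min reaction, using recombinant human P450s expressed in S. cerevisiae microsomes. Run in 100 mM potassium phosphate pH 7.4 with an NADPH-regenerating system (final: 0.04 units G6PDH, 1.3 mM NADP+, 3.3 mM glucose-6-phosphate, 3.3 mM MgCl2, 50 μM sodium citrate). Reaction started with substrate plus NADPH system. Test compound serially diluted from 20 μM final (CYP2E1: from 10 μM), 0.5% DMSO final. IC50 from Hill fit.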

Data set [2] deals with T2, CYP1B1 (Homo sapiens, UniProt Q16678).
T2 sequence (Q16678 1-543): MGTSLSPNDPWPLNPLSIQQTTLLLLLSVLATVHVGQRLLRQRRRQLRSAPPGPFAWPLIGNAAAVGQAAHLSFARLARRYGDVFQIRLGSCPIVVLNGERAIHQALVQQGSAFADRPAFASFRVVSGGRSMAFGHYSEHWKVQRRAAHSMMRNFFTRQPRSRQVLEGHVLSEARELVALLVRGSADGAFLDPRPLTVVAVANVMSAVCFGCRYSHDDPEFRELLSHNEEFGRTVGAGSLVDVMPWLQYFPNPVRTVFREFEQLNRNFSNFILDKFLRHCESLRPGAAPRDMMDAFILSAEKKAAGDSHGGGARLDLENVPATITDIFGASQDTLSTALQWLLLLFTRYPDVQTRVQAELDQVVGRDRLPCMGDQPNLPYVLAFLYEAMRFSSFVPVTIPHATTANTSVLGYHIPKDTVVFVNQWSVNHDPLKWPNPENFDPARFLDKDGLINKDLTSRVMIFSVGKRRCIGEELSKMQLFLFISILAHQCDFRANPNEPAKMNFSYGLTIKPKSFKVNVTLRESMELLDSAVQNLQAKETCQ
As to the kind of experiment: CYP1B1 inhibition in Sacchrosomes. The format is biochemical. In outline: as §1

For data set [3], the system named is CYP2A6, CYP2B6, CYP2C8, CYP2C9, CYP2C18, CYP2C19, CYP2D6, CYP2E1, CYP3A4. As to the kind of experiment: CYP2 and CYP3 subfamily panel inhibition in Sacchrosomes. It counts as biochemical. The following applies: human, pH 7.4. In outline: as §1
In data set [4] the target is T3, CYP1A1 (Homo sapiens, UniProt P04798).
T3 sequence (P04798 1-512): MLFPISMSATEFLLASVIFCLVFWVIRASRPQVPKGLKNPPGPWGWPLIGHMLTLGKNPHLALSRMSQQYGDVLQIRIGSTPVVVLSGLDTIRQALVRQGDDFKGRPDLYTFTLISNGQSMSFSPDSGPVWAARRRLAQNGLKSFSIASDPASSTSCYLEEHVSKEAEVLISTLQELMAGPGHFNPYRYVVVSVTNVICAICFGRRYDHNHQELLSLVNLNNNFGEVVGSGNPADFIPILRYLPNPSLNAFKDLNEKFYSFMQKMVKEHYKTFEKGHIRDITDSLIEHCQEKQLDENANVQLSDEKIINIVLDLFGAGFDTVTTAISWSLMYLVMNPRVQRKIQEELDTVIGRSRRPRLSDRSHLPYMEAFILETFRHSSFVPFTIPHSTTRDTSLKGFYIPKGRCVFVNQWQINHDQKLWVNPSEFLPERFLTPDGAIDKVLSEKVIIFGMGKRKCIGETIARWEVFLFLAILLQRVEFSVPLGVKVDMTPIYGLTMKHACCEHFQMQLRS
As to the kind of experiment: CYP1A1 inhibition in yeast microsomes. The format is biochemical. In outline: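 Human CYP1A1 expressed in yeast microsomes (Sacchrosomes). […] IC50 from a four-parameter variable-slope sigmoidal (Hill) fit of uninhibited fraction against inhibitor concentration.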

For another data set, the system named is normal HEK293 cells. As to the kind of experiment: B[a]P toxicity in normal HEK293 cells. It counts as cell-based. The following applies: Homo sapiens, HEK293, read-out: EC50 of B[a]P in normal HEK293 cells. In outline: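 Adherent HEK293 cells exposed to a concentration series of B[a]P; viability read by MTT assay. EC50 is the B[a]P concentration giving 50% loss of viability, taken from a dose–response curve of viability versus log B[a]P concentration.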

The nature of data set [5]: Protection of CYP1A1-overexpressing HEK293 cells from B[a]P toxicity. It counts as cell-based, human. The following applies: human, CYP1A1-overexpressing HEK293 cells. In outline:
(§2)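 CYP1A1-expressing adherent HEK293 cells exposed to B[a]P at 0.05–100 μM, alone or with test compound. Viability read by MTT and checked by sulforhodamine B. EC50 (B[a]P concentration for 50% viability loss) taken from a dose–response curve of viability versus log B[a]P concentration, averaged over three independent experiments.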

The target in data set [6] is T3, CYP1A1. As to the kind of experiment: CYP1A1 inhibition in live HEK293 cells overexpressing CYP1A1. The format is cell-based. The conditions noted are these: for selectivity for CYP1A1 over CYP1B1: ratio of live cell IC50 values CYP1B1/CYP1A1; for inhibition at 10 µM: human, live HEK293 cells overexpressing CYP1A1, % inhibition of CYP1A1 at 10 μM (Mean ± SD) HEK293 cells, HEK293 cells overexpressing CYP1A1.

The target in data set [7] is T1, CYP1A2. As to the kind of experiment: CYP1A2 inhibition in live human HEK293 cells. It counts as cell-based. In outline: (§3)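 Live recombinant HEK293 cells, each expressing a single human CYP isoform. IC50 from a four-parameter variable-slope sigmoidal (Hill) fit of uninhibited fraction against inhibitor concentration.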
Data set [8] concerns the target T2, CYP1B1. As to the kind of experiment: CYP1B1 inhibition in live human HEK293 cells. The format is cell-based. In outline:
as §3

In another data set the target is CYP3A4 (Homo sapiens, UniProt P08684). As to the kind of experiment: CYP3A4 inhibition in live human HEK293 cells. It counts as cell-based. In outline:
as §3

Another data set concerns the target CYP2D6 (Homo sapiens, UniProt P10635). As to the kind of experiment: CYP2D6 inhibition in live human HEK293 cells. The format is cell-based. In outline:
as §3

The subject of data set [9] is CYP1A1-overexpressing HEK293 cells. As to the kind of experiment: Protection of CYP1A1-overexpressing HEK293 cells from B[a]P toxicity. The format is cell-based, human. The conditions noted are these: compound at 3× IC50 concentration. In outline:
as §2

The subject of another data set is Calu-1 cells. As to the kind of experiment: FACS cell cycle analysis of Calu-1 lung cancer cells treated with B[a]P. The format is cell-based, human. The conditions noted are these: Calu-1 (p53-null); 4l at 3× IC50 before 15 μM B[a]P. In outline: (§4)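 CYP1A1 expression in the cells confirmed by western blot. Cells preincubated 20 h with test compound, exposed to 15 μM B[a]P for 3 h, then released into fresh medium for 57 h. Cells trypsinised, PBS-washed and fixed 1 h in 70% ethanol at −20 °C. Treated with RNase (0.5 mg/mL) and stained with propidium iodide (50 μg/mL) for 1 h at 4 °C in the dark. Single cells gated; about 10 000 events collected; % G0/G1, S and G2/M reported.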

The test system of another data set is A549 cells. As to the kind of experiment: FACS cell cycle analysis of A549 lung cancer cells treated with B[a]P. The format is cell-based, human. The conditions noted are these: A549 (p53+); 4l at 3× IC50 before 15 μM B[a]P. In outline:
as §4

Chain of CYP2D6 (P10635 whole entry): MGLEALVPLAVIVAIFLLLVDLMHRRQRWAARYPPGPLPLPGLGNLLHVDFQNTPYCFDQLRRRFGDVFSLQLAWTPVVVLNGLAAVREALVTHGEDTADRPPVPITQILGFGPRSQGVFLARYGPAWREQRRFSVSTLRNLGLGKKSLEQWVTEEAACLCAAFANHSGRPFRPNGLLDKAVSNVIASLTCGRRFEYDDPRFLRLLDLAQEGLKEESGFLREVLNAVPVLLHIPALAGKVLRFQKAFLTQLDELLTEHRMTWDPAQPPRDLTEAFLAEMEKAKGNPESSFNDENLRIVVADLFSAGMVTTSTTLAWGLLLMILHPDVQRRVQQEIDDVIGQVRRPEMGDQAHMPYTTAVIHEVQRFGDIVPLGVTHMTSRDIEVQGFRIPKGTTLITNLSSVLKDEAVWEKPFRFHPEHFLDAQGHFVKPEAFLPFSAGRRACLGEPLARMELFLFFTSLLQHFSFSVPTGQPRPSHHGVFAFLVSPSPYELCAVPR
Chain of CYP3A4 (P08684 whole entry): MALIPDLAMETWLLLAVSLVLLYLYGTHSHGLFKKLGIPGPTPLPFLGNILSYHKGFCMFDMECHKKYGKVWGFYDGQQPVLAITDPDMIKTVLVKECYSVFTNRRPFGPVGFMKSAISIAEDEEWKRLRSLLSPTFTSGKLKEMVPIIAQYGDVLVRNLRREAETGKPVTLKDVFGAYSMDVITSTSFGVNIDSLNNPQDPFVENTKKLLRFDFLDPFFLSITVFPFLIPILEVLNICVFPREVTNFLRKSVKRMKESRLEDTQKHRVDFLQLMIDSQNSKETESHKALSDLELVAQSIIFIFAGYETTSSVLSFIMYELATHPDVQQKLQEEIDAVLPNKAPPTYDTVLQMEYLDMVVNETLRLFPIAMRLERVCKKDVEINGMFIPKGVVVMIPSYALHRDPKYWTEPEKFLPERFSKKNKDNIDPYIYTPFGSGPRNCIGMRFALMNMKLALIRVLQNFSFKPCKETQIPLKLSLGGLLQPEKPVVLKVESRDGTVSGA

One may read the IC50 as the midpoint of a concentration-inhibition curve. Low values mean greater potency in that assay, high ones weaker potency in that assay. On to `COc1c(C(=O)C=Cc2ccsc2)c(O)c(OC)c2occc12` [3r, 1-(6-Hydroxy-4,7-dimethoxybenzofuran-5-yl)-3-(thiophen-3-yl)prop-2-en-1-one], for which the IC50 at CYP1A2 [1] was found to be 4.2 ± 0.8 µM; at CYP1B1 [2] it was 0.78 ± 0.04 µM; against CYP1A1 [4], 0.28 ± 0.03 µM. Further, in data set [3], the IC50 at 15 min was > 20 µM.
The term EC50 denotes the concentration needed to bring the measured effect to its halfway point. Turning to `c1ccc2c(c1)cc1ccc3cccc4ccc2c1c34` [B[a]P, benzo[a]pyrene, reference compound], the values for the EC50 (in the data set on normal HEK293 cells; in data set [5]) were 14 µM and 1.4 µM, respectively.
Regarding `COc1c2c(c(OC)c3occc13)OC(c1cccnc1)CC2=O` (stereo not drawn) [4e, 4,9-Dimethoxy-7-(pyridin-3-yl)-6,7-dihydro-5H-furo[3,2-g]chromen-5-one], the IC50 at CYP1A1 [6] was 0.45 ± 0.06 µM; on CYP1A2 [7], > 10 µM; against CYP1B1 [8] it was 4.16 ± 0.25 µM; at CYP3A4, > 10 µM; at CYP2D6 it was > 10 µM. The “selectivity for CYP1A1 over CYP1B1” value on CYP1A1 [6] was 9.2 fold.
As a reminder, the inhibition is the share of the control response that was lost under treatment. Read a high inhibition as strong suppression. With `COc1c2c(c(OC)c3occc13)OC(c1ccccc1)CC2=O` (stereo not drawn) [4a, 4,9-Dimethoxy-7-phenyl-6,7-dihydro-5H-furo[3,2-g]chromen-5-one], the IC50 at CYP1A1 [6] is 1.84 ± 0.14 µM; at CYP1A2 [7] it was > 10 µM; against CYP1B1 [8] it was 0.566 ± 0.08 µM; against CYP3A4, > 10 µM; at CYP2D6, > 10 µM. The same compound showed an inhibition at 10 µM at CYP1A1 [6] of 87%.
Consider `COc1c2c(c(OC)c3occc13)OC(c1ccc(F)c(Br)c1)CC2=O` (stereo not drawn) [4l, 7-(3-Bromo-4-fluorophenyl)-4,9-dimethoxy-6,7-dihydro-5H-furo[3,2-g]chromen-5-one], for which the IC50 at CYP1A1 [6] is 0.14 ± 0.04 µM; on CYP1A2 [7], > 10 µM; against CYP1B1 [8], 23.8 ± 1.2 µM; at CYP3A4, > 10 µM; at CYP2D6 it was > 10 µM. Besides, the “selectivity for CYP1A1 over CYP1B1” value on CYP1A1 [6] was 170 fold. Further, the “protection from CYP1A1-mediated B[a]P toxicity” value in [9] is on record as “completely protected”. Also, the “effect on B[a]P-mediated S-phase block” value with Calu-1 cells and with A549 cells was “restored into the cell cycle; also recorded: preponderantly released from the block; also recorded: prevented manifestation of B[a]P-mediated S-phase block” each time.
`COc1c(C(=O)C=Cc2cccnc2)c(O)c(OC)c2occc12` [3g, 1-(6-Hydroxy-4,7-dimethoxybenzofuran-5-yl)-3-(pyridin-3-yl)prop-2-en-1-one]: the IC50 on CYP1A1 [6] worked out at 0.47 µM; at CYP1A2 [1], 0.17 ± 0.02 µM; against CYP1B1 [8], 0.27 µM; against CYP1B1 [2], 0.66 ± 0.04 µM; at CYP1A1 [4], 0.34 ± 0.03 µM. For the same compound, the inhibition at 10 µM came to 99% at CYP1A1 [6] and 97% on CYP1A1 [4] (human, % inhibition of CYP1A1 at 10 μM (Mean ± SD) Sacchrosomes, 10 μM, Sacchrosomes). Further, the IC50 at 15 min in data set [3] was > 20 µM. In data set [9], the “protection from CYP1A1-mediated B[a]P toxicity” value is recorded as “completely protected”.
